The target in assay [1] is T1, Muscarinic acetylcholine receptor M1 (Homo sapiens) (UniProt P11229).
T1 sequence (whole entry): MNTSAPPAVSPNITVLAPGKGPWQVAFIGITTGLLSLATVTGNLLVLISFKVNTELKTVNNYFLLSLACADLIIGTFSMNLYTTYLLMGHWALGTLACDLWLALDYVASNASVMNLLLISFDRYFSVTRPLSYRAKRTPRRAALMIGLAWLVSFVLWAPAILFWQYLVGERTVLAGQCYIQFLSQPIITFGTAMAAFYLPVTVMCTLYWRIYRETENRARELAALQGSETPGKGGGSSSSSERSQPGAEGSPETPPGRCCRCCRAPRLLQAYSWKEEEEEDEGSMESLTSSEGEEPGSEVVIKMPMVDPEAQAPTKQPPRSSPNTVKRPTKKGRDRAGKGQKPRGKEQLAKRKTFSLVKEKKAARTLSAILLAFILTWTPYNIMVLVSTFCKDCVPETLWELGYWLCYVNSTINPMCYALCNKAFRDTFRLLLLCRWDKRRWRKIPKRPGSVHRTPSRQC
As to the kind of experiment: Agonist potency at muscarinic M1 receptor in rabbit vas deferens. The note with it: Oryctolagus cuniculus, target entry is the homologue from another species. In kind it is functional, tissue-based. The method in brief:
(§1)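 Field-stimulated (0.1 ms, 2 Hz, 10-15 V), contractions recorded isometrically after 1 h equilibration. Cumulative dose-response curves against p-Cl-McN-A-343 reference. Antagonists incubated 60 min before the repeat curve. Reported as pD2 (-log ED50) with intrinsic activity, or as pKb.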

Assay [2] deals with T2, Muscarinic acetylcholine receptor M2 (Homo sapiens) (UniProt P08172).
T2 sequence (whole entry): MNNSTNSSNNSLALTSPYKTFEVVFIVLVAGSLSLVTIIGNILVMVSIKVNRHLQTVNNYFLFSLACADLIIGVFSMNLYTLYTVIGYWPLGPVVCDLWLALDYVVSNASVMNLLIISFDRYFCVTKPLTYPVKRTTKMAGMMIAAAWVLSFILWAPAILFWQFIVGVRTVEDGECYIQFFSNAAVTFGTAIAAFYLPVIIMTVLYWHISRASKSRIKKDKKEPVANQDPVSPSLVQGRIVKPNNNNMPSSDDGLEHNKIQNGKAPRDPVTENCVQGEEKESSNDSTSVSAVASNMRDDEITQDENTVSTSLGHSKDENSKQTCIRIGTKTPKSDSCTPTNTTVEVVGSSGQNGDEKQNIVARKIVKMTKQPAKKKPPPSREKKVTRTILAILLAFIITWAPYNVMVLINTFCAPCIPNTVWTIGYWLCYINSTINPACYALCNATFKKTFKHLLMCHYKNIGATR
Put plainly: Agonist potency at muscarinic M2 receptor in guinea pig atrium. The class given is functional, tissue-based. The note with it: Cavia porcellus; Cardiac atrium; target entry is the homologue from another species. The method in brief:
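Guinea pig left atria in PSS at 30 °C, paced by square-wave pulses (1 ms, 1 Hz, 5-10 V). Inotropic force recorded isometrically after 2 h equilibration, with cumulative dose-response curves to arecaidine propargyl ester as reference. Antagonists incubated 60 min after a 30 min wash, then the curve was repeated. Values given as pD2 with intrinsic activity, or as pKb.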

For assay [3], the target named is T3, Muscarinic acetylcholine receptor M5 (Homo sapiens, UniProt P08912).
T3 sequence (P08912 whole entry): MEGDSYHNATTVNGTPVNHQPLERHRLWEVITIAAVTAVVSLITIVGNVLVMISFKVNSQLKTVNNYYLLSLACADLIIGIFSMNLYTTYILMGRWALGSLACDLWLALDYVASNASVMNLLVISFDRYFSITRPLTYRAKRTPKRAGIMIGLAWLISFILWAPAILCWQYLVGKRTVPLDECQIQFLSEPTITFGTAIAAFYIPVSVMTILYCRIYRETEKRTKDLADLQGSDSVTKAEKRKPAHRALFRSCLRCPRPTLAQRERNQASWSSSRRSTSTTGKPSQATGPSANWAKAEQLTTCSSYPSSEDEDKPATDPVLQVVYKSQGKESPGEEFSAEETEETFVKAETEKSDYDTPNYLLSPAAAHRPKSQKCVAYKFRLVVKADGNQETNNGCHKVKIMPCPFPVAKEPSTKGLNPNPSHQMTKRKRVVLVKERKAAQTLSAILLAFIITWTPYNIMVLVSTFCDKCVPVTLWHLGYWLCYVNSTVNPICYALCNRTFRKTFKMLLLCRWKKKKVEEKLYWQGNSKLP
As to the kind of experiment: Binding affinity to cloned human muscarinic M5 receptor expressed in CHO cells. In kind it is cell-based. The method in brief: (§2)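 Membranes from CHO cells stably expressing human hm2, hm4 or hm5 receptors, at 70, 50 and 25 µg/mL protein respectively. 0.2 nM [3H]NMS displaced by unlabelled ligand for 120 min at room temperature, in 25 mM sodium phosphate with 5 mM MgCl2, pH 7.4. Rapid filtration, then scintillation counting. Mean of at least three experiments.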

For assay [4], the target named is Muscarinic acetylcholine receptor M3 (Homo sapiens, UniProt P20309). As to the kind of experiment: Binding affinity to cloned human muscarinic M3 receptor expressed in CHO cells. In kind it is cell-based.
Chain of Muscarinic acetylcholine receptor M3 (P20309 whole entry): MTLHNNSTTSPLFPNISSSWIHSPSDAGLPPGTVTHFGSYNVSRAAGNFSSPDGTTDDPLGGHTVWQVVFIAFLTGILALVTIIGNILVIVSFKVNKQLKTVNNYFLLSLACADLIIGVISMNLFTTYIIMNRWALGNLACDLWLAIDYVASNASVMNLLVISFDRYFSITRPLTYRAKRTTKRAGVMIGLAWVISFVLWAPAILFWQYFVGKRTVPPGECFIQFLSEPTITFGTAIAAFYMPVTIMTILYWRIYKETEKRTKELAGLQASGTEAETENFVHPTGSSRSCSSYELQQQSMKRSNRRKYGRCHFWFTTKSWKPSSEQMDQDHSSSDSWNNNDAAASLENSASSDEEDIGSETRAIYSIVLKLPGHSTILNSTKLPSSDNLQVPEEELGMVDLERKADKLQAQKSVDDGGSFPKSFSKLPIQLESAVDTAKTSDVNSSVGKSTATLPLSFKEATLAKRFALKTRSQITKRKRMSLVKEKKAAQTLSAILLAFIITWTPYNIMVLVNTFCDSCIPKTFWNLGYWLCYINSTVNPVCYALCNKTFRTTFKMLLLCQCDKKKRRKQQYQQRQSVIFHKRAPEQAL
The target of assay [5] is T4, Muscarinic acetylcholine receptor M1 (Homo sapiens, UniProt P11229).
T4 sequence (P11229 whole entry): T1 sequence (whole entry)
As to the kind of experiment: Binding affinity to cloned human muscarinic M1 receptor expressed in CHO cells. The class given is cell-based.

Assay [6] concerns the target T5, Muscarinic acetylcholine receptor M2 (Homo sapiens, UniProt P08172).
T5 sequence (P08172 whole entry): T2 sequence (whole entry)
As to the kind of experiment: Binding affinity to cloned human muscarinic M2 receptor expressed in CHO cells. The class given is cell-based. In short, it runs like this:
as §2

For assay [7], the target named is Muscarinic acetylcholine receptor M3 (Cavia porcellus) (UniProt Q8VH26). Put plainly: Agonist potency at muscarinic M3 receptor in guinea pig ileum. The class given is functional, tissue-based. The method in brief:
(§3)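 Isolated guinea pig tissue contractions, measured against arecaidine propargyl ester control curves. Agonists: cumulative dose-response curve after a 30 min wash, responses as % of the control maximum. Antagonists: 60 min incubation, then a new agonist curve. Parallel time-control tissues were run. Values expressed as pD2 (-log ED50) with intrinsic activity, or as pKb (-log Kb).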

Assay [8] concerns the target T6, Muscarinic acetylcholine receptor M4 (Homo sapiens) (UniProt P08173).
T6 sequence (whole entry): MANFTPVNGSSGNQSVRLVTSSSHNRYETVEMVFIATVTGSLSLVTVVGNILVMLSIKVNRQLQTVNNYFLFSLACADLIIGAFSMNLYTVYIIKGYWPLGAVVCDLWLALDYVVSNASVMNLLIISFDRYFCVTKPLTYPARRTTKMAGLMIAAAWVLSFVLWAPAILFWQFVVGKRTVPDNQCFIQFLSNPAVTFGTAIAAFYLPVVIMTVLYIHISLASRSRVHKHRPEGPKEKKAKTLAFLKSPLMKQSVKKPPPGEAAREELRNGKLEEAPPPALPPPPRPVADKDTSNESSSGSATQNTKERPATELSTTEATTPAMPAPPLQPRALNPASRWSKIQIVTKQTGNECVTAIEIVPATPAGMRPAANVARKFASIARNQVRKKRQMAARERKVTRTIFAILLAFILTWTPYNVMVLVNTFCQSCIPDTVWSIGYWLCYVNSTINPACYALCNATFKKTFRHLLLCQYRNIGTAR
Put plainly: Agonist potency at muscarinic M4 receptor in guinea pig lung strips. The class given is functional. To be noted: Cavia porcellus, target entry is the homologue from another species. The method in brief: as §3

Assay [9] concerns the target T7, Muscarinic acetylcholine receptor M4 (Homo sapiens, UniProt P08173).
T7 sequence (P08173 whole entry): T6 sequence (whole entry)
As to the kind of experiment: Binding affinity to cloned human muscarinic M4 receptor expressed in CHO cells. The class given is cell-based. In short, it runs like this:
as §2

Assay [10] has as its target T2, Muscarinic acetylcholine receptor M2 (Homo sapiens). Put plainly: Efficacy of agonist at muscarinic M2 receptor in guinea pig atrium as ratio of Ka/ED50. The class given is functional, tissue-based. To be noted: Cavia porcellus; Cardiac atrium; target entry is the homologue from another species. The method in brief: (§4)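 Functional affinity constants (Ka) obtained in the atrium and ileum preparations. Full agonists: Furchgott-Bursztyn method. Partial agonists: Waud method, comparing their concentration-response curves with arecaidine propargyl ester, with equieffective concentrations read graphically. Ka was then related to ED50.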

Assay [11] has as its target Muscarinic acetylcholine receptor M3 (Cavia porcellus) (UniProt Q8VH26). As to the kind of experiment: Efficacy of agonist at muscarinic M3 receptor in guinea pig ileum as ratio of Ka/ED50. The class given is functional, tissue-based. In short, it runs like this: as §4
Assay [12] addresses T1, Muscarinic acetylcholine receptor M1 (Homo sapiens). Put plainly: Antagonist affinity at muscarinic M1 receptor in rabbit vas deferens. The class given is functional, tissue-based. The note with it: Oryctolagus cuniculus, target entry is the homologue from another species. In short, it runs like this: as §1
The target in assay [13] is T6, Muscarinic acetylcholine receptor M4 (Homo sapiens). Put plainly: Antagonist affinity at muscarinic M4 receptor in guinea pig lung strips. The class given is functional. To be noted: Cavia porcellus, target entry is the homologue from another species. In short, it runs like this:
as §3

In assay [14] the target is Muscarinic acetylcholine receptor M3 (Cavia porcellus) (UniProt Q8VH26). As to the kind of experiment: Antagonist affinity at muscarinic M3 receptor in guinea pig ileum. The class given is functional, tissue-based. The method in brief:
as §3

Chain of Muscarinic acetylcholine receptor M3 (Cavia porcellus) (Q8VH26 1-587): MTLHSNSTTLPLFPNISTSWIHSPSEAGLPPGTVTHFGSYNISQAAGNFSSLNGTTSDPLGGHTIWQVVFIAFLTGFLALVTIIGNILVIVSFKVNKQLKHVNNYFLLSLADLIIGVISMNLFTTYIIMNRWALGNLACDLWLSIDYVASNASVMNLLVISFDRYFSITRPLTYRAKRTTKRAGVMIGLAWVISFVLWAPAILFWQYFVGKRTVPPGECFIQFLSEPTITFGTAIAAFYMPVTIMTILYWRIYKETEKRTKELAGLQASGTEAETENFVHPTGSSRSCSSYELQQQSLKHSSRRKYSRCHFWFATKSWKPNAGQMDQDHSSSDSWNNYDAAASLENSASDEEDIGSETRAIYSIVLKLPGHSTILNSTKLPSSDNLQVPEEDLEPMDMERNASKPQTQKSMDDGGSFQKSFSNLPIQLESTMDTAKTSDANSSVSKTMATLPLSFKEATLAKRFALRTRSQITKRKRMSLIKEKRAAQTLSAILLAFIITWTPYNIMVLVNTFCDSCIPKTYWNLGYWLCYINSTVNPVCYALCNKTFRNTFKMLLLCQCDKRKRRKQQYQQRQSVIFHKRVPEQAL

As to `C#CCOC(=O)C1=CCCN(C)C1` [ARECAIDINE PROPARGYL ESTER], the pD2 was 7.14 in assay [1], 8.67 in [2], 7.64 in assay [7] and 5.56 in assay [8]. In addition, the Activity in [2] and in assay [7] was 1 each time. Moreover, the Ki in [3] was 0.933 µM; in [4], 0.851 µM; in assay [5], 1.23 µM; in assay [6], 0.0871 µM; in assay [9] it was 0.977 µM.
Consider `C[C@@H]1O[C@H]([C@H]2CCC[N+]2(C)C)C[S@@+]1[O-]`, for which the Ratio is 12 in [10] and 7 in assay [11]. The figures for the -logKa in assay [2] and in assay [7] were 5.11 and 4.87, respectively. The Activity came out at 0.58 in assay [2] and 1 in assay [7]. Further, the figures for the pD2 in assay [2] and in [7] were 6.11 and 5.58, respectively. Besides, the Ki was greater than 100 µM in assay [3]; greater than 100 µM in assay [4]; greater than 100 µM in assay [5]; 9.33 µM in [6]; greater than 100 µM in [9]. Further, the pKb in assay [12] and in [13] was less than 5 in each case.
In the case of `C[C@@H]1O[C@H]([C@@H]2CCC[N+]2(C)C)C[S@@+]1[O-]`, the Ratio came out at 58 in assay [10] and 1 in assay [11]. For the same compound, the -logKa in [2] was 4.64; in assay [7] it was 4.59. Moreover, the Activity in assay [2] is 0.56; in assay [7] it was 0.54. The pD2 in assay [2] was 6.37; in assay [7], 4.62. Also, the Ki in assay [3] is 33.9 µM; in [4], 33.9 µM; in assay [5], 93.3 µM; in [6] it was 15.5 µM; in [9], 46.8 µM. The pKb in assay [12] and in assay [13] was less than 5 in each case.
`C[N+](C)(C)CC#CCOC(=O)Nc1ccc(Cl)cc1` came in with a pD2 in assay [1] of 6.33. Moreover, the Ki is 3.8 µM in assay [3]; 2.4 µM in assay [4]; 1.95 µM in assay [5]; 3.24 µM in [6]; 9.12 µM in assay [9].
Regarding `C[C@@H]1O[C@H]([C@@H]2CCC[N+]2(C)C)C[S@+]1[O-]`, the Ratio in assay [10] turned out to be 84. Also, in assay [2], the -logKa is 6.13. In addition, the Activity in [2] worked out at 0.41; in assay [7], 0. Further, the pD2 in assay [2] was determined as 7.65. For the same compound, the Ki is greater than 100 µM in assay [3]; greater than 100 µM in assay [4]; greater than 100 µM in [5]; 51.3 µM in assay [6]; greater than 100 µM in assay [9]. Besides, the pKb in [12], in assay [14] and in assay [13] was less than 5 throughout.
For the compound `C[C@H]1O[C@@H](C[N+](C)(C)C)C[S+]1[O-]` (single isomer, unassigned; (-)), the Ratio was 28 in assay [10] and 37 in [11]. The figures for the -logKa in assay [2] and in assay [7] were 5.22 and 5.38, respectively. The pD2 in [2] stood at 6.66; in assay [7], 6.95.

The values above are taken from ChEMBL document CHEMBL1138195, “Highly chiral muscarinic ligands: the discovery of (2S,2'R,3'S,5'R)-1-methyl-2-(2-methyl-1,3-oxathiolan-5-yl)pyrrolidine 3-sulfoxide methyl iodide, a potent, functionally selective, M2 partial agonist” (J Med Chem, 2006).
